Values after ≈ are worked out from the molar mass of the structure shown.
Assays:
[1] = molecular target: T1, Salicyl-AMP ligase / salicyl-S-ArCP synthetase (Mycobacterium tuberculosis, UniProt P71716); experiment: Inhibition of Mycobacterium tuberculosis recombinant MbtA expressed in Escherichia coli by ATP/PPi exchange assay; conditions: read-out: Ki app
T1 sequence (P71716 whole entry): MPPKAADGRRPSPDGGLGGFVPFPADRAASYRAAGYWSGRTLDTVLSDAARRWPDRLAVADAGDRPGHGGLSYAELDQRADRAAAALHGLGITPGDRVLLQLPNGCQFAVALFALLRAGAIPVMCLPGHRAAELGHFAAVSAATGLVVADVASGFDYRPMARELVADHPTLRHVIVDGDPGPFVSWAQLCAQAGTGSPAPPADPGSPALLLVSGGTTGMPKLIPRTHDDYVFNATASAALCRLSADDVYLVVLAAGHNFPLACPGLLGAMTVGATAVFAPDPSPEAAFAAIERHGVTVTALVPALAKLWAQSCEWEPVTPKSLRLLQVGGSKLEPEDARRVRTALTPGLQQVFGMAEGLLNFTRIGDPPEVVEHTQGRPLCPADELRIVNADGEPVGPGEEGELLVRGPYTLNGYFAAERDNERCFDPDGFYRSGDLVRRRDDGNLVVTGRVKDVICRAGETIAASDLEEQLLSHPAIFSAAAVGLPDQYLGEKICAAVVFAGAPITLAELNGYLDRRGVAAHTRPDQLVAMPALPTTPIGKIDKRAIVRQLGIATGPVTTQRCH
In short: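 Recombinant MbtA expressed in E. coli, 7 nM, at 37 °C in 75 mM Tris-HCl pH 7.5, 10 mM MgCl2, 2 mM DTT, 250 μM salicylic acid, 10 mM ATP, 1 mM PPi. Reaction started with [32P]PPi, five inhibitor concentrations, in duplicate. Initial rates (≤10% reaction) measured. Quenched with HClO4/PPi/charcoal; charcoal-bound [32P]ATP counted by scintillation. Apparent Ki from Hill or Morrison (tight-binding) fits.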

[2] = tested on: Mycobacterium tuberculosis; experiment: Antimycobacterial activity against Mycobacterium tuberculosis H37Rv in iron deficient GAST medium; type: functional
In short: (§1)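 Broth microdilution MIC against M. tuberculosis H37Rv in iron-deficient GAST, or GAST supplemented with 200 μM FeCl3 (iron-rich). Compounds added from DMSO stocks; DMSO-only wells as negative control, isoniazid as positive control. Initial density 10^4–10^5 cells/assay, 37 °C, growth read as OD620 at 10–14 days. Run in quadruplicate; reported as MIC99.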

[3] = tested on: Mycobacterium tuberculosis; experiment: Antimycobacterial activity against Mycobacterium tuberculosis H37Rv in iron rich GAST medium; type: functional; in short: as §1

Compound | Ki [1] | MIC99 [2] | MIC99 [3]
Nc1ncnc2c1ncn2[C@@H]1O[C@H](COS(=O)(=O)NC(=O)c2ccccc2F)[C@@H](O)[C@H]1O | 0.038 µM | 12.5 µM (≈ 5.86 µg/mL) | 50 µM (≈ 23.4 µg/mL)
Nc1ncnc2c1ncn2[C@@H]1O[C@H](COS(=O)(=O)NC(=O)c2ccccc2Cl)[C@@H](O)[C@H]1O | 18.1 µM | > 200 µM | > 200 µM
Nc1ncnc2c1ncn2[C@@H]1O[C@H](COS(=O)(=O)NC(=O)c2cccc(Cl)c2O)[C@@H](O)[C@H]1O | 0.061 µM | 50 µM (≈ 25 µg/mL) | > 200 µM
Nc1ncnc2c1ncn2[C@@H]1O[C@H](COS(=O)(=O)NC(=O)c2ccc(Cl)cc2O)[C@@H](O)[C@H]1O | 0.012 µM | 12.5 µM (≈ 6.26 µg/mL) | 50 µM (≈ 25 µg/mL)
Nc1ncnc2c1ncn2[C@@H]1O[C@H](COS(=O)(=O)NC(=O)c2cc(Cl)ccc2O)[C@@H](O)[C@H]1O | 0.02 µM | 12.5 µM (≈ 6.26 µg/mL) | 50 µM (≈ 25 µg/mL)
Nc1ncnc2c1ncn2[C@@H]1O[C@H](COS(=O)(=O)NC(=O)c2ccc(F)cc2O)[C@@H](O)[C@H]1O | 0.012 µM | 0.098 µM (≈ 0.0475 µg/mL) | 0.39 µM (≈ 0.189 µg/mL)
Nc1ncnc2c1ncn2[C@@H]1O[C@H](COS(=O)(=O)NC(=O)c2ccc(Br)cc2O)[C@@H](O)[C@H]1O | 0.021 µM | 6.25 µM (≈ 3.41 µg/mL) | 50 µM (≈ 27.3 µg/mL)
Cc1ccc(C(=O)NS(=O)(=O)OC[C@H]2O[C@@H](n3cnc4c(N)ncnc43)[C@H](O)[C@@H]2O)c(O)c1 | 0.014 µM | 1.56 µM (≈ 0.75 µg/mL) | 25 µM (≈ 12 µg/mL)
Nc1ncnc2c1ncn2[C@@H]1O[C@H](COS(=O)(=O)NC(=O)c2ccc(C(F)(F)F)cc2O)[C@@H](O)[C@H]1O | 4.38 µM | > 200 µM | > 200 µM
Nc1ccc(C(=O)NS(=O)(=O)OC[C@H]2O[C@@H](n3cnc4c(N)ncnc43)[C@H](O)[C@@H]2O)c(O)c1 | 0.04 µM | 1.56 µM (≈ 0.751 µg/mL) | 25 µM (≈ 12 µg/mL)
Nc1ncnc2c1ncn2[C@@H]1O[C@H](COS(=O)(=O)NC(=O)c2c(O)cccc2F)[C@@H](O)[C@H]1O | 0.0073 µM | 0.78 µM (≈ 0.378 µg/mL) | 3.13 µM (≈ 1.52 µg/mL)
Nc1ncnc2c1ncn2[C@@H]1O[C@H](COS(=O)(=O)NC(=O)c2cccc(O)c2O)[C@@H](O)[C@H]1O | 0.137 µM | > 200 µM | > 200 µM
Nc1ncnc2c1ncn2[C@@H]1O[C@H](COS(=O)(=O)NC(=O)c2ccc(O)c(O)c2)[C@@H](O)[C@H]1O | > 100 µM | > 200 µM | > 200 µM
Nc1ncnc2c1ncn2[C@@H]1O[C@H](COS(=O)(=O)NC(=O)c2ccc[nH]c2=O)[C@@H](O)[C@H]1O | 3.7 µM | > 200 µM | > 200 µM
Nc1ncnc2c1ncn2[C@@H]1O[C@H](COS(=O)(=O)NC(=O)c2cccnc2F)[C@@H](O)[C@H]1O | 2.9 µM | > 200 µM | > 200 µM
Nc1ncnc2c1ncn2[C@@H]1O[C@H](COS(=O)(=O)NC(=O)c2cccnc2Cl)[C@@H](O)[C@H]1O | 0.175 µM | 12.5 µM (≈ 6.07 µg/mL) | 50 µM (≈ 24.3 µg/mL)
Nc1ncnc2c1ncn2[C@@H]1O[C@H](COS(=O)(=O)NC(=O)N2CCOCC2)[C@@H](O)[C@H]1O | > 100 µM | > 200 µM | > 200 µM
Nc1ncnc2c1ncn2[C@@H]1O[C@H](COS(=O)(=O)NC(=O)C2CCCC2)[C@@H](O)[C@H]1O | 49.8 µM | > 200 µM | > 200 µM
Nc1ncnc2c1ncn2[C@@H]1O[C@H](COS(=O)(=O)NC(=O)C2CCCCC2)[C@@H](O)[C@H]1O | 17.3 µM | > 200 µM | > 200 µM
CC(=O)NS(=O)(=O)OC[C@H]1O[C@@H](n2cnc3c(N)ncnc32)[C@H](O)[C@@H]1O | > 100 µM | > 200 µM | > 200 µM
COC(=O)NS(=O)(=O)OC[C@H]1O[C@@H](n2cnc3c(N)ncnc32)[C@H](O)[C@@H]1O | 2.5 µM | > 200 µM | > 200 µM
Nc1ncnc2c1ncn2[C@@H]1O[C@H](COS(=O)(=O)NC(=O)Cc2ccccc2)[C@@H](O)[C@H]1O | > 100 µM | > 200 µM | > 200 µM
[N-]=[N+]=Nc1c(F)c(F)c(C(=O)NS(=O)(=O)OC[C@H]2O[C@@H](n3cnc4c(N)ncnc43)[C@H](O)[C@@H]2O)c(F)c1F | > 100 µM | > 200 µM | > 200 µM
Nc1ncnc2c1ncn2[C@@H]1O[C@H](CNC(=O)c2coc3ccccc3c2=O)[C@@H](O)[C@H]1O | > 100 µM | 12.5 µM (≈ 5.48 µg/mL) | 50 µM (≈ 21.9 µg/mL)
Nc1ncnc2c1ncn2[C@@H]1O[C@H](CNS(=O)(=O)NC(=O)c2ccccc2O)[C@@H](O)[C@H]1O | – | – | 0.39 µM (≈ 0.182 µg/mL)
Nc1ncnc2c1ncn2[C@@H]1O[C@H](CNC(=O)NC(=O)c2ccccc2O)[C@@H](O)[C@H]1O | 1.25 µM | 200 µM (≈ 85.9 µg/mL) | > 200 µM
Nc1ccccc1C(=O)NS(=O)(=O)OC[C@H]1O[C@@H](n2cnc3c(N)ncnc32)[C@H](O)[C@@H]1O | 0.77 µM | > 200 µM | > 200 µM
Nc1ncnc2c1ncn2[C@@H]1O[C@H](COS(=O)(=O)NC(=O)c2ccccc2)[C@@H](O)[C@H]1O | 0.092 µM | 12.5 µM (≈ 5.63 µg/mL) | 50 µM (≈ 22.5 µg/mL)
Nc1ncnc2c1ncn2[C@@H]1O[C@H](COS(=O)(=O)NC(=O)c2ccccc2[N+](=O)[O-])[C@@H](O)[C@H]1O | 7.32 µM | > 200 µM | > 200 µM
Nc1ncnc2c1ncn2[C@@H]1O[C@H](COS(=O)(=O)NC(=O)[C@@H](N)Cc2ccccc2)[C@@H](O)[C@H]1O [PHESA] | 36.5 µM | > 200 µM | > 200 µM

— ChEMBL document CHEMBL1138283, “5'-O-[(N-acyl)sulfamoyl]adenosines as antitubercular agents that inhibit MbtA: an adenylation enzyme required for siderophore biosynthesis of the mycobactins” (J Med Chem, 2007)
